# Experimental data from different studies.
# Compare with care: the assays were run in different laboratories.
# Target: Myosin light chain kinase, smooth muscle (MYLK, Homo sapiens, UniProt Q15746)
Structure (SMILES),effect on,method,concentration,remaining binding [%]
O=C(c1ccc(Nc2ncc(Cl)c(-c3cc4ccccc4s3)n2)cc1)N1CCC(N2CCCC2)CC1,binding,competition with immobilised ligand,1 µM,54
CN(CCCC(F)(F)F)c1nccc(-c2cnn3ncccc23)n1,binding,,1 µM,100
CCN1CCN(Cc2ccc(C(=O)Nc3ccc(C)c(Oc4ccc5c(c4)CC(=O)N5)c3)cc2C(F)(F)F)CC1,binding,competition with immobilised ligand,1 µM,100
C[C@@H](c1ccc(-n2cnc3c(N)ncnc32)cc1)N1CCc2nn(C)c(Cc3ccccc3)c2C1=O,binding,competition with immobilised ligand,0.1 µM,94
COc1ccnn2ncc(-c3ccnc(N(C)C)n3)c12,binding,,1 µM,100
c1cncc(-c2cccc(Nc3nccc(NC4CCCCC4)n3)c2)c1,binding,competition with immobilised ligand,10 µM,62
CN(C)c1ncc(F)c(-c2cnn3ncccc23)n1,binding,,1 µM,98
CO[C@@H](C)c1c(Nc2ccc([C@H](N(C)C(=O)C3CCS(=O)(=O)CC3)C(F)(F)F)cc2)cnc2cc(Cl)nn12,cell-free assay,competition with immobilised ligand,1 µM,95
Cc1cnc(Nc2ccc(C(=O)N3CCC(N4CCCC4)CC3)cc2)nc1-c1cc2ccccc2s1,binding,competition with immobilised ligand,1 µM,15
F[C@@H]1CCN(c2nccc(-c3cnn4ncccc34)n2)C1,binding,,1 µM,72
C[C@@]1(Cc2ccc(C#N)cc2)C(=O)N(c2cc(Cl)cc(Cl)c2)c2ncc(C(=O)NC3(c4nc(C5CCC5)no4)CC3)n21,cell-free assay,competition with immobilised ligand,1 µM,100
COc1cnc(Nc2cccc(S(N)(=O)=O)c2)nc1N1CCN(c2ccccc2)CC1,binding,competition with immobilised ligand,1 µM,70
O=C(c1ccc(Nc2ncc(Cl)c(-c3ccc(Cl)s3)n2)cc1)N1CCC(N2CCCC2)CC1,binding,competition with immobilised ligand,1 µM,66
CS(=O)(=O)N1CCCC(NC(=O)[C@H](CCC2CCCCC2)NC(=O)c2ccc(CNC(=O)c3cnc4ccccn34)cc2)C1 (stereo partly drawn),cell-free assay,competition with immobilised ligand,0.1 µM,100
CC1CCCN1c1nccc(-c2cnn3ncccc23)n1 (stereo not drawn),binding,,1 µM,97
FC(F)(F)c1ccc2c(c1)nc(-c1cccnc1)n2C1CC1,cell-free assay,competition with immobilised ligand,1 µM,100
O=C(Nc1c[nH]nc1C(=O)NC1CCNCC1)c1cc(F)cc(F)c1,binding,competition with immobilised ligand,1 µM,100
C[C@@H]1CN(c2cc(-c3nn(C)c4ccc(OC5(C)CC5)cc34)ncn2)C[C@H](C)O1,cell-free assay,competition with immobilised ligand,1 µM,64
C=CC(=O)N1CCC(C(=O)NCC(=O)N2CCN(c3nc(-c4cnc(N)nc4C(F)F)nc(N4CCOCC4)n3)CC2)CC1,binding,competition with immobilised ligand,1 µM,61
NS(=O)(=O)c1cc(NC(=O)C2(c3ccccc3Cl)CC2)ccc1Oc1cccc(Cl)c1,cell-free assay,competition with immobilised ligand,1 µM,72
N[C@@H]1CCN(c2nccc(-c3cnn4ncccc34)n2)C1,binding,,1 µM,100
